Measured values of several laboratories.
Compare with care: the assays were run in different laboratories.
Target: Serine/threonine-protein kinase tousled-like 1 (TLK1, Homo sapiens, UniProt Q9UKI8)
One construct used (Q9UKI8 1-766): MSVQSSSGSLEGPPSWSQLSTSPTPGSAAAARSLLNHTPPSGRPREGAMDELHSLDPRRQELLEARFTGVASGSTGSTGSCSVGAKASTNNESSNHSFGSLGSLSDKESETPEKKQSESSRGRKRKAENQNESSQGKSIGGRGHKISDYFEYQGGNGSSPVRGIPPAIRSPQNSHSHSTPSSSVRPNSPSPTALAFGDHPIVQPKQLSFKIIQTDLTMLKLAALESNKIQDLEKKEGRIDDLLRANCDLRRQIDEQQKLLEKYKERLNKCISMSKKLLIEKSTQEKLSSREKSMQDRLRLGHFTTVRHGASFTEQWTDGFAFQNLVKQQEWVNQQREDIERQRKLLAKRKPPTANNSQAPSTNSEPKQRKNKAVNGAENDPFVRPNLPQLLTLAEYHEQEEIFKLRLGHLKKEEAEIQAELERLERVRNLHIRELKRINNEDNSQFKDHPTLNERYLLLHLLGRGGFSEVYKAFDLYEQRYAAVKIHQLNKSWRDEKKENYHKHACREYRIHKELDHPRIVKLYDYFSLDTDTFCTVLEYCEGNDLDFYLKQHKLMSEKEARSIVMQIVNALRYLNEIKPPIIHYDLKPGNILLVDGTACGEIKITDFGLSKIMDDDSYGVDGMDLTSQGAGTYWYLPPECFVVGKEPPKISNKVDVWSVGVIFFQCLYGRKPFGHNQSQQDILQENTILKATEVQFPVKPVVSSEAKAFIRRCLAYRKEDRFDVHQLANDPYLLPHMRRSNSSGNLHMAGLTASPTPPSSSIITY

`Cc1nccc(COC(=O)N2C[C@@H]3[C@@H](CNC(=O)c4ccc5[nH]nnc5c4)[C@@H]3C2)n1` has a remaining binding of 87% (cell-free assay; competition with immobilised ligand; 1 µM).
`O=C(c1ccc(Nc2ncc(Cl)c(-c3ccc(Cl)s3)n2)cc1)N1CCC(N2CCCC2)CC1` gave a remaining binding of 32% (binding; competition with immobilised ligand; 1 µM).
`CCC(=O)N[C@@H]1CC[C@H](C(=O)N(C)c2ccc(-c3nc4ccccc4o3)cc2)C1` has a remaining binding of 100% (cell-free assay; competition with immobilised ligand; 1 µM).
The remaining binding of `F[C@@H]1CCN(c2nccc(-c3cnn4ncccc34)n2)C1` is reported as 100% (binding; 1 µM).
With `CN(C)C(=O)Cn1cc(-c2nc([C@@](C)(c3ccc(-c4cnc(N)nc4)cc3)C3CC3)no2)cn1` the remaining binding was 100% (cell-free assay; competition with immobilised ligand; 1 µM).
With `COc1ncc2cc3ccccc3nc2c1C#N` the remaining binding was 86% (cell-free assay; competition with immobilised ligand; 5 µM).
`O=C1NC(c2ccccn2)Sc2ccccc21` (centres unmarked) gave a remaining binding of 94% (cell-free assay; competition with immobilised ligand; 1 µM).
With `CN(CCCC(F)(F)F)c1nccc(-c2cnn3ncccc23)n1` the remaining binding was 100% (binding; 1 µM).
For `CCN1CCN(Cc2ccc(C(=O)Nc3ccc(C)c(Oc4ccc5c(c4)CC(=O)N5)c3)cc2C(F)(F)F)CC1`, the remaining binding was 88% (binding; competition with immobilised ligand; 1 µM).
The remaining binding of `Cc1c[nH]c2nccc(Oc3c(F)cc(Nc4cc(Cl)nc(N)n4)cc3F)c12` is reported as 100% (cell-free assay; competition with immobilised ligand; 0.1 µM).
`C[C@@H]1CCN(c2nccc(-c3cnn4ncccc34)n2)C1` gave a remaining binding of 79% (binding; 1 µM).
`O=C(Nc1cccnn1)N1CC(C/C=C/c2cncc(Oc3ccc(C(F)(F)F)cn3)n2)C1` gave a remaining binding of 98% (cell-free assay; competition with immobilised ligand; 1 µM).
The remaining binding of `Cc1cnn2ncc(-c3ccnc(N(C)C)n3)c2c1` is reported as 75% (binding; 1 µM).
`C[C@@H](c1ccc(-n2cnc3c(N)ncnc32)cc1)N1CCc2nn(C)c(Cc3ccccc3)c2C1=O` gave a remaining binding of 81% (binding; competition with immobilised ligand; 0.1 µM).
`O=C(NCCCN1CCOCC1)c1ccc(Nc2ncc(Cl)c(-c3ccc(Cl)s3)n2)cc1` has a remaining binding of 75% (binding; competition with immobilised ligand; 1 µM).
The remaining binding of `CN(C)c1nccc(-c2cnc3ncccn23)n1` is reported as 81% (binding; 1 µM).
`COc1cnc(Nc2cccc(S(N)(=O)=O)c2)nc1N1CCN(c2ccccc2)C(=O)C1` has a remaining binding of 97% (binding; competition with immobilised ligand; 1 µM).
`O=C(Nc1c[nH]nc1C(=O)NC1CCNCC1)c1cc(F)cc(F)c1` gave a remaining binding of 100% (binding; competition with immobilised ligand; 1 µM).
`N[C@H]1CCN(c2nccc(-c3cnn4ncccc34)n2)C1` has a remaining binding of 64% (binding; 1 µM).
For `O=C(NCCCN1CCOCC1)c1ccc(Nc2nccc(-c3cc4ccccc4s3)n2)cc1`, the remaining binding was 63% (binding; competition with immobilised ligand; 1 µM).
